Results gathered from unrelated publications.
Protocols differ between the studies behind these lines.
Target: Serine/threonine-protein kinase PAK 2 (PAK2, Homo sapiens, UniProt Q13177)

C[C@@H](c1cccc(C#N)c1)n1cc(Cl)cc(C(N)=O)c1=N — remaining binding (cell-free assay; competition with immobilised ligand; 1 µM): 96%
O=C(c1ccc(Nc2nccc(-c3cc4ccccc4s3)n2)cc1)N1CCC(N2CCCC2)CC1 — remaining binding (binding; competition with immobilised ligand; 1 µM): 69%
CN(C)CC#Cc1ccc(OCCCc2sc(N3CCc4cccc(C(=O)Nc5nc6ccccc6s5)c4C3)nc2C(=O)O)c(F)c1 — remaining binding (cell-free assay; competition with immobilised ligand; 1 µM): 93%
N#Cc1ccccc1CSc1nnc2c(n1)[nH]c1ccccc12 — remaining binding (binding; competition with immobilised ligand; 10 µM): 88%
O=C(N[C@H]1CCCCC/C=C\C2C[C@@]2(C(=O)O)NC(=O)[C@@H]2C[C@@H](Oc3ccncc3)CN2C1=O)OC1CCCC1 (stereo partly drawn) — remaining binding (binding; competition with immobilised ligand; 1 µM): 79%
O=C(c1ccc(Nc2ncc(Cl)c(-c3ccc(Cl)s3)n2)cc1)N1CCC(N2CCCC2)CC1 — remaining binding (binding; competition with immobilised ligand; 1 µM): 49%
C[C@@H]1CN(c2ccc3ncc(-c4ccc5[nH]nc(C6CC6)c5c4)n3n2)C[C@H](C)O1 — remaining binding (binding; competition with immobilised ligand; 50 nM): 76%
COc1cnc(Nc2cccc(S(N)(=O)=O)c2)nc1N1CCN(c2ccccc2)CC1 — remaining binding (binding; competition with immobilised ligand; 1 µM): 100%
CC(C)(C)c1ccc(-c2nc(CBr)nn2-c2cccc(O)c2)cc1 — remaining binding (cell-free assay; competition with immobilised ligand; 10 µM): 100%
CCC(=O)N[C@H]1CC[C@@H](C(=O)N(C)c2ccc(-c3nc4ccccc4o3)cc2)C1 — remaining binding (cell-free assay; competition with immobilised ligand; 1 µM): 100%
FC(F)(F)Oc1cccc(-c2cnc3ccc(-c4ccncc4)nn23)c1 — remaining binding (cell-free assay; competition with immobilised ligand; 5 µM): 43%
COc1ncc2cc3ccccc3nc2c1C#N — remaining binding (cell-free assay; competition with immobilised ligand; 5 µM): 85%
N[C@H]1CCN(c2nccc(-c3cnn4ncccc34)n2)C1 — remaining binding (binding; 1 µM): 87%
O=C(c1ccc(Nc2ncc(Cl)c(-c3cc4ccccc4s3)n2)cc1)N1CCC(N2CCCC2)CC1 — remaining binding (binding; competition with immobilised ligand; 1 µM): 59%
CN(CCCC(F)(F)F)c1nccc(-c2cnn3ncccc23)n1 — remaining binding (binding; 1 µM): 100%
Cc1c(C(=O)O)cc(-c2ccc(C3CCNCC3)cc2)c2ccc(-c3ccc(C(F)(F)F)cc3)cc12 — remaining binding (cell-free assay; competition with immobilised ligand; 1 µM): 100%
Cc1cnn2ncc(-c3ccnc(N(C)C)n3)c2c1 — remaining binding (binding; 1 µM): 96%
CNCc1ccccc1-c1csc([C@@H](C)Nc2nc(C)nc3cc(OC)c(OC)cc23)c1 — remaining binding (cell-free assay; competition with immobilised ligand; 1 µM): 88%
F[C@@H]1CCN(c2nccc(-c3cnn4ncccc34)n2)C1 — remaining binding (binding; 1 µM): 100%
CCN1CCN(Cc2ccc(C(=O)Nc3ccc(C)c(Oc4ccc5c(c4)CC(=O)N5)c3)cc2C(F)(F)F)CC1 — remaining binding (binding; competition with immobilised ligand; 1 µM): 100%
COc1ccnn2ncc(-c3ccnc(N(C)C)n3)c12 — remaining binding (binding; 1 µM): 78%
O=C(NCC1CCOCC1)c1n[nH]cc1NC(=O)c1c(F)cccc1F — remaining binding (binding; competition with immobilised ligand; 1 µM): 60%
CCS(=O)(=O)c1cc2cc(C[C@](O)(CC(C)(C)c3ccc(F)cc3C(N)=O)C(F)(F)F)[nH]c2cn1 — remaining binding (cell-free assay; competition with immobilised ligand; 1 µM): 86%
C[C@@H]1CCN(c2nccc(-c3cnn4ncccc34)n2)C1 — remaining binding (binding; 1 µM): 99%
